The text below walks through data of ChEMBL document CHEMBL1148903, “New decalin derivatives, eujavanoic acids A and B, from Eupenicillium javanicum” (2004).

Assay [1] relates to Aspergillus fumigatus. Briefly: Antifungal activity against Aspergillus fumigatus up to 100 ug/disk after 48 hrs. It is filed as functional, organism-based. In outline:
(§1)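 Paper disk diffusion assay against Aspergillus fumigatus on potato dextrose agar. Compound was applied per disk, and activity was recorded after 48 h incubation. Other assay conditions follow an earlier published method.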

Assay [2] concerns Aspergillus fumigatus. The assay can be described thus: Antifungal activity against Aspergillus fumigatus at 10 mg/disk after 48 hrs. Type of assay: functional. The procedure, abridged: as §1
Assay [3] concerns Aspergillus fumigatus. The assay can be described thus: Antifungal activity against Aspergillus fumigatus at 1 mg/disk after 48 hrs. It is filed as functional. The procedure, abridged: as §1
Assay [4] has as its system Aspergillus fumigatus. The assay can be described thus: Antifungal activity against Aspergillus fumigatus at 5 mg/disk after 48 hrs. It is filed as functional. In outline: as §1
The subject of assay [5] is Aspergillus fumigatus. The assay can be described thus: Antifungal activity against Aspergillus fumigatus at 0.5 mg/disk after 48 hrs. Type of assay: functional. In outline: as §1

Each structure is given as a SMILES string. Calls of active or inactive are those of the source. No cut-off for these calls is given here.

Consider `C[C@@H]1[C@H](CC[C@@H](O)C[C@@H](O)CC(=O)O)[C@H]2CCCCC2=C[C@H]1O`, for which the result in the assay on Aspergillus fumigatus [1] was inactive.

For the compound `C[C@H]1C=CC2=CCC[C@H](O)[C@@H]2[C@H]1CC[C@@H](O)C[C@@H](O)CC(=O)O`, in the assay on Aspergillus fumigatus [1], the result was inactive.

As for `C[C@@H]1[C@H](O)[C@@H](C)/C=C/C=C/C=C/C=C/C=C/C=C/C=C/[C@H](O[C@@H]2O[C@H](C)[C@@H](O)[C@H](N)[C@@H]2O)C[C@@H]2O[C@](O)(C[C@@H](O)C[C@@H](O)[C@H](O)CC[C@@H](O)C[C@@H](O)CC(=O)O[C@H]1C)C[C@H](O)[C@H]2C(=O)O` [AMPHOTERICIN B], the entries for the “inhibition zone (IZ)” value in the assay with Aspergillus fumigatus [2], in the assay with Aspergillus fumigatus [3] and in the assay with Aspergillus fumigatus [4] were 13 mm, 11 mm and 14 mm, respectively.

For `C[C@H]1C(=O)C=C2CCCC[C@@H]2[C@H]1CC[C@@H](O)C[C@@H](O)CC(=O)O`, in the assay on Aspergillus fumigatus [1], the result was inactive.

As to `CC[C@H](C)C(=O)O[C@H]1CCC[C@@H]2CC[C@H](C)[C@H](CC[C@@H](O)C[C@@H](O)CC(=O)[O-])[C@H]21.[Na+]`, the “inhibition zone (IZ)” value with Aspergillus fumigatus [2] was 22 mm; with Aspergillus fumigatus [4], 18 mm. Further, the result with Aspergillus fumigatus [5] was inactive.

With `CC[C@H](C)C(=O)O[C@H]1CCC[C@@H]2C=C[C@H](C)[C@H](CC[C@@H](O)C[C@@H](O)CC(=O)[O-])[C@@H]12.[Na+]`, the “inhibition zone (IZ)” value is reported as 32 mm with Aspergillus fumigatus [2], 16 mm with Aspergillus fumigatus [3] and 21 mm with Aspergillus fumigatus [4]. In addition, in the assay with Aspergillus fumigatus [5], the outcome was inactive.

For the compound `CCOC(=O)C[C@H](O)C[C@H](O)CC[C@@H]1[C@@H]2C(=CCC[C@@H]2OC(=O)[C@@H](C)CC)C=C[C@@H]1C`, the outcome with Aspergillus fumigatus [2], in the assay on Aspergillus fumigatus [3], with Aspergillus fumigatus [4] and in the assay on Aspergillus fumigatus [5] was inactive.
